# Reference: ChEMBL document CHEMBL1926614, “Substituted thiazoles V. synthesis and antitumor activity of novel thiazolo[2,3-b]quinazoline and pyrido[4,3-d]thiazolo[3,2-a]pyrimidine analogues” (2012)
# Legend:
# Format in all cases: functional
# HCT-15 = experiment: Growth inhibition of human HCT15 cells at 10 uM after 48 hrs by coulter counting; conditions: HCT-15, 48 h, read-out: GI
# Procedure, shortened: (§1)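 Single-dose primary screen across the full NCI 60-cell-line panel. Stocks were made in DMSO and diluted in PBS to a final DMSO below 1%. Cultures at 6 × 10⁴ cells/ml were run in duplicate wells alongside PBS/DMSO vehicle controls at 37 °C in humidified 5% CO₂. Data were expressed as percent growth of treated cells.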
# UACC-257 = experiment: Growth inhibition of human UACC257 cells at 10 uM after 48 hrs by coulter counting; conditions: UACC-257, 48 h, read-out: GI
# Procedure, shortened: (§2)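 Single-dose screen in the NCI 60 human tumor cell line panel (nine subpanels). Compounds dissolved in DMSO and diluted in phosphate buffered saline, keeping final DMSO below 1%. Added in duplicate wells to cells at 6 × 10⁴ cells/ml. Controls held PBS and DMSO at matching dilutions. Incubated at 37 °C, humidified, 5% CO₂. Reported as percent growth of treated cells.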
# UACC-62 = experiment: Growth inhibition of human UACC62 cells at 10 uM after 48 hrs by coulter counting; conditions: UACC-62, 48 h, read-out: GI; procedure, shortened: as §2
# CCRF-CEM = experiment: Growth inhibition of human CCRF-CEM cells at 10 uM after 48 hrs by coulter counting; conditions: read-out: GI; procedure, shortened: as §1
# HL-60(TB) = experiment: Growth inhibition of human HL-60(TB) cells at 10 uM after 48 hrs by coulter counting; conditions: HL-60, 48 h, read-out: GI
# Procedure, shortened: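 Test compound was dissolved in DMSO and diluted in phosphate-buffered saline to a final DMSO level below 1%. Dilutions were plated in duplicate with cell culture at 6 × 10⁴ cells/ml. Vehicle controls held PBS and DMSO at matching dilutions. Incubation was at 37 °C, humidified, under 5% CO₂. Data were reported as percent growth of treated cells.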
# K562 = experiment: Growth inhibition of human K562 cells at 10 uM after 48 hrs by coulter counting; conditions: K562, 48 h, read-out: GI; procedure, shortened: as §1
# MOLT-4 = experiment: Growth inhibition of human MOLT4 cells at 10 uM after 48 hrs by coulter counting; conditions: MOLT-4, 48 h, read-out: GI; procedure, shortened: as §1
# RPMI-8226 = experiment: Growth inhibition of human RPMI8226 cells at 10 uM after 48 hrs by coulter counting; conditions: RPMI-8226, 48 h, read-out: GI; procedure, shortened: as §1
# A549 = experiment: Growth inhibition of human A549 cells at 10 uM after 48 hrs by coulter counting; conditions: A549, 48 h, read-out: GI; procedure, shortened: as §1
# EKVX = experiment: Growth inhibition of human EKVX cells at 10 uM after 48 hrs by coulter counting; conditions: read-out: GI; procedure, shortened: as §1
# HOP-62 = experiment: Growth inhibition of human HOP62 cells at 10 uM after 48 hrs by coulter counting; conditions: HOP-62, 48 h, read-out: GI; procedure, shortened: as §1
# NCI-H226 = experiment: Growth inhibition of human NCI-H226 cells at 10 uM after 48 hrs by coulter counting; conditions: NCI-H226, 48 h, read-out: GI; procedure, shortened: as §1
# NCI-H23 = experiment: Growth inhibition of human NCI-H23 cells at 10 uM after 48 hrs by coulter counting; conditions: NCI-H23, 48 h, read-out: GI; procedure, shortened: as §1
# [1] = Growth inhibition of human NCI-322M cells at 10 uM after 48 hrs by coulter counting; conditions: read-out: GI; procedure, shortened: as §1
# NCI-H460 = experiment: Growth inhibition of human NCI-H460 cells at 10 uM after 48 hrs by coulter counting; conditions: NCI-H460, 48 h, read-out: GI; procedure, shortened: as §1
# NCI-H522 = experiment: Growth inhibition of human NCI-H522 cells at 10 uM after 48 hrs by coulter counting; conditions: NCI-H522, 48 h, read-out: GI; procedure, shortened: as §1
# HCT-116 = experiment: Growth inhibition of human HCT116 cells at 10 uM after 48 hrs by coulter counting; conditions: HCT-116, 48 h, read-out: GI; procedure, shortened: as §1
# HT-29 = experiment: Growth inhibition of human HT-29 cells at 10 uM after 48 hrs by coulter counting; conditions: HT-29, 48 h, read-out: GI; procedure, shortened: as §1
# KM12 = experiment: Growth inhibition of human KM12 cells at 10 uM after 48 hrs by coulter counting; conditions: KM12, 48 h, read-out: GI; procedure, shortened: as §1
# SF-268 = experiment: Growth inhibition of human SF268 cells at 10 uM after 48 hrs by coulter counting; conditions: SF-268, 48 h, read-out: GI; procedure, shortened: as §1
# SF-295 = experiment: Growth inhibition of human SF295 cells at 10 uM after 48 hrs by coulter counting; conditions: SF-295, 48 h, read-out: GI; procedure, shortened: as §1
# SNB-19 = experiment: Growth inhibition of human SNB19 cells at 10 uM after 48 hrs by coulter counting; conditions: SNB-19, 48 h, read-out: GI; procedure, shortened: as §1
# SNB-75 = experiment: Growth inhibition of human SNB75 cells at 10 uM after 48 hrs by coulter counting; conditions: SNB-75, 48 h, read-out: GI; procedure, shortened: as §1
# U-251 = experiment: Growth inhibition of human U251 cells at 10 uM after 48 hrs by coulter counting; conditions: U-251, 48 h, read-out: GI; procedure, shortened: as §2
# LOX IMVI = experiment: Growth inhibition of human LOXIMVI cells at 10 uM after 48 hrs by coulter counting; conditions: read-out: GI; procedure, shortened: as §1
# M14 = experiment: Growth inhibition of human M14 cells at 10 uM after 48 hrs by coulter counting; conditions: M14, 48 h, read-out: GI; procedure, shortened: as §1
# MDA-MB-435 = experiment: Growth inhibition of human MDA-MB-435 cells at 10 uM after 48 hrs by coulter counting; conditions: MDA-MB-435, 48 h, read-out: GI; procedure, shortened: as §1
# SK-MEL-2 = experiment: Growth inhibition of human SK-MEL-2 cells at 10 uM after 48 hrs by coulter counting; conditions: SK-MEL-2, 48 h, read-out: GI; procedure, shortened: as §1
# SK-MEL-28 = experiment: Growth inhibition of human SK-MEL-28 cells at 10 uM after 48 hrs by coulter counting; conditions: SK-MEL-28, 48 h, read-out: GI; procedure, shortened: as §1
# SK-MEL-5 = experiment: Growth inhibition of human SK-MEL-5 cells at 10 uM after 48 hrs by coulter counting; conditions: SK-MEL-5, 48 h, read-out: GI; procedure, shortened: as §1
# NCI/ADR-RES = experiment: Growth inhibition of human NCI/ADR-RES cells at 10 uM after 48 hrs by coulter counting; conditions: read-out: GI; procedure, shortened: as §1
# A498 = experiment: Growth inhibition of human A498 cells at 10 uM after 48 hrs by coulter counting; conditions: A498, 48 h, read-out: GI; procedure, shortened: as §1
# ACHN = experiment: Growth inhibition of human ACHN cells at 10 uM after 48 hrs by coulter counting; conditions: read-out: GI; procedure, shortened: as §1
# CAKI-1 = experiment: Growth inhibition of human Caki1 cells at 10 uM after 48 hrs by coulter counting; conditions: CAKI-1, 48 h, read-out: GI; procedure, shortened: as §1
# UO-31 = experiment: Growth inhibition of human UO31 cells at 10 uM after 48 hrs by coulter counting; conditions: UO-31, 48 h, read-out: GI; procedure, shortened: as §2
# DU-145 = experiment: Growth inhibition of human DU145 cells at 10 uM after 48 hrs by coulter counting; conditions: DU-145, 48 h, read-out: GI; procedure, shortened: as §1
# MCF7 = experiment: Growth inhibition of human MCF7 cells at 10 uM after 48 hrs by coulter counting; conditions: MCF7, 48 h, read-out: GI; procedure, shortened: as §1
# BT-549 = experiment: Growth inhibition of human BT549 cells at 10 uM after 48 hrs by coulter counting; conditions: BT-549, 48 h, read-out: GI; procedure, shortened: as §1
# T47D = experiment: Growth inhibition of human T47D cells at 10 uM after 48 hrs by coulter counting; conditions: read-out: GI; procedure, shortened: as §2
# OVCAR-8 = experiment: Growth inhibition of human OVCAR8 cells at 10 uM after 48 hrs by coulter counting; conditions: OVCAR-8, 48 h, read-out: GI; procedure, shortened: as §1
# 786-0 = experiment: Growth inhibition of human 786-0 cells at 10 uM after 48 hrs by coulter counting; conditions: 786-0, 48 h, read-out: GI; procedure, shortened: as §1
# SN12C = experiment: Growth inhibition of human SN12C cells at 10 uM after 48 hrs by coulter counting; conditions: read-out: GI; procedure, shortened: as §1
# TK-10 = experiment: Growth inhibition of human TK10 cells at 10 uM after 48 hrs by coulter counting; conditions: TK-10, 48 h, read-out: GI; procedure, shortened: as §2
smiles,measurement,setting,value
CCN1CC2=C(N=C3SC=CN3C2c2cccs2)/C(=C/c2cccs2)C1 (stereo not drawn),inhibition of growth at 10 µM,HCT-15,> 10%
same,inhibition of growth at 10 µM,UACC-257,> 10%
same,inhibition of growth at 10 µM,UACC-62,> 10%
same,inhibition of growth at 10 µM,CCRF-CEM,> 10%
same,inhibition of growth at 10 µM,HL-60(TB),> 10%
same,inhibition of growth at 10 µM,K562,> 10%
same,inhibition of growth at 10 µM,MOLT-4,> 10%
same,inhibition of growth at 10 µM,RPMI-8226,> 10%
same,inhibition of growth at 10 µM,A549,> 10%
same,inhibition of growth at 10 µM,EKVX,> 10%
same,inhibition of growth at 10 µM,HOP-62,> 10%
same,inhibition of growth at 10 µM,NCI-H226,> 10%
same,inhibition of growth at 10 µM,NCI-H23,> 10%
same,inhibition of growth at 10 µM,[1],> 10%
same,inhibition of growth at 10 µM,NCI-H460,> 10%
same,inhibition of growth at 10 µM,NCI-H522,> 10%
same,inhibition of growth at 10 µM,HCT-116,> 10%
same,inhibition of growth at 10 µM,HT-29,> 10%
same,inhibition of growth at 10 µM,KM12,> 10%
same,inhibition of growth at 10 µM,SF-268,> 10%
same,inhibition of growth at 10 µM,SF-295,> 10%
same,inhibition of growth at 10 µM,SNB-19,> 10%
same,inhibition of growth at 10 µM,SNB-75,14.2%
same,inhibition of growth at 10 µM,U-251,> 10%
same,inhibition of growth at 10 µM,LOX IMVI,> 10%
same,inhibition of growth at 10 µM,M14,> 10%
same,inhibition of growth at 10 µM,MDA-MB-435,> 10%
same,inhibition of growth at 10 µM,SK-MEL-2,> 10%
same,inhibition of growth at 10 µM,SK-MEL-28,> 10%
same,inhibition of growth at 10 µM,SK-MEL-5,> 10%
same,inhibition of growth at 10 µM,NCI/ADR-RES,> 10%
same,inhibition of growth at 10 µM,A498,21.6%
same,inhibition of growth at 10 µM,ACHN,> 10%
same,inhibition of growth at 10 µM,CAKI-1,> 10%
same,inhibition of growth at 10 µM,UO-31,26.2%
same,inhibition of growth at 10 µM,DU-145,> 10%
same,inhibition of growth at 10 µM,MCF7,> 10%
same,inhibition of growth at 10 µM,BT-549,> 10%
same,inhibition of growth at 10 µM,T47D,11.4%
same,inhibition of growth at 10 µM,OVCAR-8,> 10%
same,inhibition of growth at 10 µM,786-0,> 10%
same,inhibition of growth at 10 µM,SN12C,> 10%
same,inhibition of growth at 10 µM,TK-10,> 10%
